High-throughput results: PubChem, The Scripps Research Institute Molecular Screening Center
Rows were chosen to be rich in hits. Some 4.7% of all compounds tested hit in one or more screens of this group.
HTR2A ag: agonists of mouse serotonin 5-HT2A receptor (HTR2A) | 360,000 tested, 0.66% active | CHO-K1 mHTR2A beta-arrestin complementation, luminescence; percent of 30 µM serotonin response | AID 624169 | activation, % at 7.6 µM | P35363;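 active = activation above a run cutoff, the mean activation of all tested compounds plus 3 SD, cut at about 14% in these data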
AHR activator: activates the human aryl hydrocarbon receptor; P35869; AHR-responsive luciferase reporter cells, luminescence; activation, % at 5 µM; 320,000 tested, 2.5% active; AID 2796; in the data active = activation above about 47%
MC4R ag barr: agonists of human melanocortin 4 receptor (MC4R) beta-arrestin; U2OS MC4R beta-arrestin complementation, luminescence; percent of melanotan II response, DMSO zero; activation, % at 8.9 µM; 360,000 tested, 0.98% active; AID 540308;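 active = activation above a per-plate cutoff, the mean activation of sample wells on that plate plus 3 SD, cut at about 8% in these data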
GAA850 FXN act: activators of GAA850 frataxin (FXN) promoter | 360,000 tested, 0.56% active | HEK293 lucGAA850 FXN promoter luciferase reporter, 24 h; percent of 10 µM SAHA response | activation, % at 6 µM;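 active = activation above the average of all compounds screened plus 3 SD, cutoff fixed separately per campaign, cut at about 7.5% in these data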
MC4R antag cAMP: blocks human MC4R cAMP signaling; P32245; AID 540295; MC4R-expressing cells, MTII-stimulated cAMP, LANCE TR-FRET; 360,000 tested, 0.48% active; inhibition, % at 6.5 µM;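 active = inhibition above its plate's cutoff, the mean of tested wells on that plate plus 3 SD, cut at about 29% in these data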
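Material – human MC4R-expressing U2OS cells · Repeats – no replicates · Detection – TR-FRET with Eu-cAMP and labeled anti-cAMP, 671 nm · Times – compound 30 min, challenge 1 h, detection 1 h · Compound – single nominal compound dose of 6.5 µM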
AHR act cf: confirmation of human aryl hydrocarbon receptor activators; human cells, AHR-responsive luciferase reporter, luminescence; shares compounds with AHR activator; activation, % at 9 µM; 2,300 tested, 87% active; in the data active = activation above about 49%;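 note: HepG2 hepatoma cells carrying a DRE-driven firefly luciferase reporter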
PXR counter: activates human PXR in AHR activator counter-screen; shares compounds with AHR activator; cell-based PXR reporter, luciferase luminescence; activation, % at 11.6 µM; 2,300 tested, 88% active; AID 434939; in the data active = activation above about 11%;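 note: human hepatoma DPX-2 cells expressing full-length human PXR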
Target sequence (O75469 whole entry, looked up): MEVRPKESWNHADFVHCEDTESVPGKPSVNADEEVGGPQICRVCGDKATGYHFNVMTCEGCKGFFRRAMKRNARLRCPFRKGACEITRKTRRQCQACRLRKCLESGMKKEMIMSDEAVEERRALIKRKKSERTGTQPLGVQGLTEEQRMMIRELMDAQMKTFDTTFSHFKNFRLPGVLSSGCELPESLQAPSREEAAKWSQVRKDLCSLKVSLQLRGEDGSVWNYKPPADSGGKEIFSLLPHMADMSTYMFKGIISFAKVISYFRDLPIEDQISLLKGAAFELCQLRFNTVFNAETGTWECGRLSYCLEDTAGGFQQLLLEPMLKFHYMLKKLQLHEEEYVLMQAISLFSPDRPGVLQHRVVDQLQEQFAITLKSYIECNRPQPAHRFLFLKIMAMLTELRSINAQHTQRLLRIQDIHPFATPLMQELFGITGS
cAMP nonselect: counter-screen for MC4R antagonists: nonselective cAMP signaling inhibitors; AID 602193; shares compounds with MC4R antag cAMP; 1,600 tested, 26% active; parental U2OS, forskolin cAMP, LANCE TR-FRET; inhibition, % at 6.5 µM;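 active = mean inhibition over triplicates above the low-control well mean plus 3 SD, set per campaign, cut at about 13% in these data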;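 note: signal is single emission at 671 nm which falls as cellular cAMP rises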
MC4R cAMP antag: human MC4R cAMP antagonism confirmation. AID 602195. shares compounds with MC4R antag cAMP. MC4R-expressing cells, MTII-stimulated cAMP, TR-FRET. inhibition, % at 6.5 µM. 1,600 tested, 27% active; in the data active = inhibition above about 29%
MC4R barr ag: human MC4R beta-arrestin agonism confirmation; U2OS MC4R beta-arrestin recruitment, luminescence; scaled DMSO 0%, Melanotan II 100%; 2,400 tested, 31% active; shares compounds with MC4R ag barr; activation, % at 8.9 µM;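 active = mean activation across replicates above the hit cutoff set in the earlier primary screen, cut at about 8% in these data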
MOR DOR agonist: OPRM1-OPRD1 heterodimer agonism counter-screen; shares compounds with MC4R ag barr; U2OS PathHunter beta-arrestin, beta-gal luminescence; percent of deltorphin B response, DMSO zero; activation, % at 9.2 µM; 2,400 tested, 5.8% active;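 active = mean activation across replicates exceeds the hit threshold derived in the earlier primary screen, cut at about 18% in these data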
GAA30 counter: GAA30 FXN promoter activation counter-screen | shares compounds with GAA850 FXN act | 1,900 tested, 66% active | activation, % at 6 µM | HEK293 lucGAA30 FXN promoter luciferase, 24 h; DMSO = 0%, 5 µM ipriflavone = 100% | AID 588350;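 active = mean activation above the mean of solvent-only control wells plus 3 SD, cut at about 22% in these data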;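 note: counterscreen of GAA850 promoter hits where activity marks nonselective or luminescence artifacts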
GAA850 confirm: GAA850 FXN promoter activation confirmation | shares compounds with GAA850 FXN act | HEK293 lucGAA850 FXN promoter luciferase reporter, 24 h; 100% = activation by SAHA | activation, % at 6 µM | 1,900 tested, 86% active;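 active = mean activation above a set limit taken from the primary screen, cut at about 8% in these data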
Numbers stand for hits; - = inactive; . = no result shown.

SMILES	HTR2A ag	AHR activator	MC4R ag barr	GAA850 FXN act	MC4R antag cAMP	AHR act cf	PXR counter	MC4R barr ag	MOR DOR agonist	others
CC(=O)N1CC(C(=O)Nc2ccc3c(c2)OCO3)Oc2ccccc21 (stereo not given)	-	102	-	-	-	121	34	.	.
Cc1cc(=O)oc2cc(OCC(=O)Nc3c(C)n(C)n(-c4ccccc4)c3=O)c(Cl)cc12	-	.	-	-	-	.	.	.	.
NC1=NC(=O)/C(=C/c2cn(Cc3ccccc3)c3ccccc23)S1	-	116	11	-	-	87	25	-	-
COc1cccc(N(C(=O)CCl)C(C(=O)NCCc2ccccc2)c2cccs2)c1 (stereo not given)	-	-	-	-	-	.	.	.	.
C#CCn1c2ccccc2c2nc3ccccc3nc21	-	88	11	-	-	191	49	-	-
Cc1nn(C)c(C(=O)Nc2ccc(Br)cc2F)c1Br	-	88	13	-	-	110	12	-	-
COCCN(C(=O)COC(=O)/C=C/c1ccc2c(c1)OCO2)c1c(N)n(Cc2ccccc2)c(=O)[nH]c1=O	-	-	-	-	-	.	.	.	.
Cc1ccc(NC(=O)c2noc3c2CCc2ccccc2-3)cc1	-	102	-	-	-	133	20	.	.
N#Cc1ccc(COC(=O)CC(NC(N)=O)c2ccc(Cl)cc2)cc1 (stereo not given)	-	-	-	-	-	.	.	.	.
CCc1nc2ccc(C(=O)Nc3cccc(NS(C)(=O)=O)c3)cn2c1N(C)C(=O)c1cccc(OC)c1	-	.	-	-	-	.	.	.	.
Cn1cc(/C=C2\SC(=O)N(c3ccccc3)C2=O)c2ccccc21	-	99	15	-	-	69	20	-	-
O=C(Nc1ccc(Cl)c(Cl)c1)c1ccc(Cl)c(Cl)c1	-	168	14	-	-	159	33	-	-
COc1ccc(NC(=O)Nc2nnc(-c3cccs3)s2)cc1	-	90	13	-	-	102	37	-	-
O=C(Nc1cc(Cl)ccc1Cl)c1ccc(-c2ccccc2)cc1	-	87	9.8	-	-	90	29	-	-
CN=C(Nc1ccc(Cl)cc1)c1ccc(C(F)(F)F)cc1	-	85	-	-	-	98	45	.	.
O=C(N/N=C/c1ccc(O)cc1)c1ccc(COc2cc(Cl)ccc2Cl)o1	-	115	26	-	-	83	28	40	-
Cc1nn(Cc2ccc(F)cc2)c2sc(C(=O)Nc3nccs3)cc12	-	96	13	-	-	109	38	-	-
CCCS(=O)(=O)NC(=O)C1(C)CCN(C(=O)c2cccc(OC(F)(F)F)c2)C1 (stereo not given)	-	.	-	-	-	.	.	.	.
O=C(NCc1ccccc1F)c1ccc(S(=O)(=O)N2CCCC2)cc1	-	.	-	-	-	.	.	.	.
Cc1ccc(C)c(Oc2ncnc(N)c2[N+](=O)[O-])c1	-	-	-	-	-	.	.	.	.
CC(NC(=O)CN1C(=O)NC2(CCCCC2)C1=O)c1ccc(S(N)(=O)=O)cc1 (stereo not given)	-	.	-	-	-	.	.	.	.
Cn1c(-c2ccc(Cl)cc2)ccc(C#N)c1=O	-	100	11	-	-	104	14	-	-
O=C(Nc1ccc2c(c1)OCO2)c1cc(C2CCCCN2C(=O)c2ccccc2)on1 (stereo not given)	-	.	-	-	-	.	.	.	.
CN1CCN(c2ncnc3c2ncn3[C@H]2CN(Cc3ccco3)C[C@@H](CO)O2)CC1	-	.	-	-	-	.	.	.	.
COc1cc(-c2nc(-c3ccccc3)c(-c3ccc(F)cc3)[nH]2)cc2c1OCO2	-	116	12	-	-	84	66	-	-
SMILES	HTR2A ag	AHR activator	MC4R ag barr	GAA850 FXN act	MC4R antag cAMP	AHR act cf	PXR counter	MC4R barr ag	MOR DOR agonist	others
Cc1ccccc1OCc1nc2ccccc2c(=O)n1/N=C/c1c[nH]c2ccccc12	-	85	29	-	-	-	89	-	-
CN1C(=O)/C(=C/c2ccccc2OCc2cccc(F)c2)NC1=S	-	97	30	-	-	74	35	-	-
Cc1ccccc1NC(=O)CN1C(=O)S/C(=C\c2ccc(-c3cc(C(=O)O)ccc3C)o2)C1=O	-	.	-	-	-	.	.	.	.
CC1=CC(C)(C)Nc2ccc(OC(=O)CN3C(=O)c4cccc5cccc(c45)C3=O)cc21	-	-	-	-	-	.	.	.	.
Cc1[nH]c2ccccc2c1SCC(=O)N1CCCCC1	-	-	-	-	-	.	.	.	.
Cc1nnc(NC(=O)c2cc(-c3ccco3)nc3ccccc23)s1	-	-	-	-	-	.	.	.	.
COCCNc1nc(NCc2cccc(OC)c2)c2sc(-c3ccccc3)cc2n1	-	.	-	-	-	.	.	.	.
Cc1ccc2c(c1)c1c3n2CCN(C(=O)CCl)C3CCC1 (stereo not given)	-	113	-	-	38	98	17	.	.	cAMP nonselect=-;MC4R cAMP antag=29
O=C(COC(=O)Cn1cnc2ccccc21)Nc1cc2c(cc1Cl)C(=O)c1ccccc1C2=O	-	84	-	-	-	146	27	.	.
COc1ccc(OC)c2c1C(=O)C(Cl)=C(Cl)C2=O	-	137	-	-	32	-	-	.	.	cAMP nonselect=73;MC4R cAMP antag=49
O=C1CC(c2ccc(S(=O)(=O)NC3CC3)cc2)CN1 (stereo not given)	-	-	-	-	-	.	.	.	.
O=C(Nc1ncccc1O)C1CCN(S(=O)(=O)c2ccc3ccccc3c2)CC1	-	-	-	-	-	.	.	.	.
CCOC(=O)c1ccc(NC(=S)Nc2ccccc2N)cc1	.	-	.	.	.	.	.	.	.
Nc1c(Br)cc2oc(-c3ccccc3)nc2c1Br	-	84	-	7.9	-	134	13	.	.	GAA30 counter=102;GAA850 confirm=41
Cc1c(CCOC(=O)CC23CC4CC(CC(C4)C2)C3)sc[n+]1CC(=O)c1ccccc1	-	-	-	-	-	.	.	.	.
